Beta2AR agonist: agonists of human beta-2 adrenergic receptor inducing internalization | P07550 | Am2.2-beta2AR cells, FAP receptor internalization, flow cytometry | response, % (test concentration not listed) | hit rate 0.43% among 340,000;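 active = response above a set limit, near 3 SD of response in nonfluorescent compounds, cut at about 42% in these data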
Target sequence (P07550 whole entry, looked up): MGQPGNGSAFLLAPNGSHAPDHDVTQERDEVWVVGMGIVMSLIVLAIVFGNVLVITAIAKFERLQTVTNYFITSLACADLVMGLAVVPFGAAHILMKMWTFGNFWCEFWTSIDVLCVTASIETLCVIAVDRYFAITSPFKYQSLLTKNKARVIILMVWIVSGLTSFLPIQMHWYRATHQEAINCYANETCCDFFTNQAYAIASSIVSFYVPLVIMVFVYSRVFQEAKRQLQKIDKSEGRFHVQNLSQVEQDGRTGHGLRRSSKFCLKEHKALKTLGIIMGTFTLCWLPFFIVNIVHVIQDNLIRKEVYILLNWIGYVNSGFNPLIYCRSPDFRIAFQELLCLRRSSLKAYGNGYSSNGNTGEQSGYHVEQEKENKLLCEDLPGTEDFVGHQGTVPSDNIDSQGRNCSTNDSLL
MPTP inh: blocks calcium-induced mitochondrial swelling; isolated mouse mitochondria, Ca2+ swelling absorbance, 30 min; hit rate 1.4% among 360,000; inhibition, % at 10 µM;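 active = inhibition of 50% or more, scaled per plate between neutral and stimulator controls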;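 also: 0% = DMSO wells given calcium and 100% = 1 mM EGTA wells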
Granule exo inh: lytic granule exocytosis inhibition; hit rate 0.66% among 360,000; AID 651702; TALL-104 LAMP-1 surface exposure, flow cytometry; cells stimulated with thapsigargin and PMA; inhibition, % at 10 µM;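 active = inhibition above about 55%, limit read from the data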
T cell modulator: T cell immune modulation candidate. AID 2052. response (vesicle binding), % at 7 µM. hit rate 0.068% among 330,000. 2C CD8+ T cell-vesicle binding, flow cytometry; active compounds read low;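 active = response, share of CD8 T cells binding vesicles, and their 90th percentile fluorescence all below set limits, cut at about 80% in these data, passing the limit was not always enough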;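 also: values below 100% mean blocked vesicle binding to the CD8+ T cells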
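Also added: QL9-peptide-loaded Drosophila micro-vesicles bearing Ld, ICAM-1 and B7-1; Test system: purified 2C TCR transgenic mouse naive CD8+ T cells; Measured by: cytometric PE anti-B7-1 and Alexa647 anti-CD8 signals after 1% paraformaldehyde fixation; Timing: binding step 1.5 h, 37 °C, antibody labelling 20 min, ice.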
rCAG RNA binder: molecules binding r(CAG) RNA repeats. AID 651821. r(CAG) RNA repeat, TO-PRO-1 dye displacement fluorescence. inhibition, % at 3 µM. hit rate 1.3% among 370,000;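 active = inhibition above the plate cutoff, the mean of all test compounds on that plate plus 3 SD, cut at about 35% in these data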;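 also: 0% = DMSO alone and 100% = 100 µM mitoxantrone as full dye displacement; higher means more dye released from RNA so lower well fluorescence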
V-ATPase pH: yeast V-ATPase proton transport regulation by pHLuorin; S. cerevisiae, pHLuorin cytosolic pH fluorescence; response, % at 10 µM; AID 504577; hit rate 0.37% among 350,000; in the data active = response mostly above about 7.3%, no sharp cut-off; inactive = mostly below about 5.4%; also: actives read high
Active calls of the source: *. Shown are actives, neighbours in structure and some others; about 3.8% of the full set was active somewhere.

C[C@H](O)[C@@H]1CN2CCc3ccc(N4CCOCC4)cc3[C@@H]2C[C@@H]1N(C)CC1CCCCC1 was read as rCAG RNA binder 1.
Screening O=C(/C=C/Nc1ccc(Nc2ccccc2)cc1)c1cccs1 returned Beta2AR agonist 50*, MPTP inh 0, Granule exo inh 0, rCAG RNA binder 5 and V-ATPase pH 2.
For COc1cccc2sc(Nc3nc4ccc(NC(C)=O)cc4s3)nc12 the results were Beta2AR agonist 12, MPTP inh 5, Granule exo inh 2, T cell modulator 357, rCAG RNA binder 49* and V-ATPase pH -17.
COc1cccc(-c2noc(CCCC(=O)Nc3ccc(C(N)=O)cc3)n2)c1 was read as Beta2AR agonist -15, MPTP inh 1, Granule exo inh 5, T cell modulator 162, rCAG RNA binder -1 and V-ATPase pH 17*.
For CCOC(=O)C1=C(Cc2ccc(F)cc2)C(=O)c2ccccc2C1=O the results were Beta2AR agonist -168, MPTP inh 14, Granule exo inh 100*, T cell modulator inactive, rCAG RNA binder 10 and V-ATPase pH -1.
Screening CCc1ccc(/C=N/NC(=O)c2cc(-c3cccc([N+](=O)[O-])c3)n[nH]2)cc1 returned Beta2AR agonist 12, MPTP inh 24, Granule exo inh 76*, T cell modulator 460, rCAG RNA binder 8 and V-ATPase pH -2.
O=C(NNC(=O)c1cc2ccccc2cc1O)NC1CCCCC1 was read as Beta2AR agonist 3, MPTP inh 4, Granule exo inh 3, T cell modulator 337, rCAG RNA binder 12 and V-ATPase pH 1.
For CCC(=O)N(CC)C1=C(O)c2ccccc2C(=O)C1=O the results were Beta2AR agonist 12, MPTP inh 1, Granule exo inh 92*, T cell modulator 79, rCAG RNA binder -1 and V-ATPase pH 8.
For COC(=O)[C@H](CC(C)C)N(CCc1cn(Cc2ccccc2)nn1)S(=O)(=O)c1ccc(F)cc1Br the results were rCAG RNA binder 1.
For C=CCN1[C@@H](C)[C@H](c2ccccc2)Oc2cccc(N3CCCC3)c2S1(=O)=O the results were rCAG RNA binder 4.
Screening COc1ccc(C2C(C(=O)Nc3cc(Cl)ccc3F)CCC(=O)N2c2ccc(OC)cc2)cc1 (stereo not drawn) returned rCAG RNA binder 0.
For CN(CCOC(=O)c1cccs1)C1CN(Cc2cn(Cc3ccccc3Cl)nn2)S(=O)(=O)C1 (stereo not drawn) the results were rCAG RNA binder 2.
`CCCN(CCC)CC(O)Cn1cc(/C=C/C(=O)c2ccccc2)c2ccccc21` (stereo not drawn) gave Beta2AR agonist 19, MPTP inh 3, Granule exo inh 92*, rCAG RNA binder -8 and V-ATPase pH 0.
`Nc1cc(Nc2ccccc2)ccn1` gave Beta2AR agonist -10, MPTP inh -2, Granule exo inh -1, T cell modulator 138, rCAG RNA binder 2 and V-ATPase pH 2.
`O=C(CCN1C(=O)/C(=C/c2ccc(F)cc2)SC1=S)NCCCn1ccnc1` gave Beta2AR agonist 14, MPTP inh 2, Granule exo inh -2, T cell modulator 302, rCAG RNA binder 1 and V-ATPase pH 0.
For COc1ccc(C2C(C(C)=O)=C(O)C(=O)N2c2nc3ccccc3s2)cc1OC (stereo not drawn) the results were Beta2AR agonist 4, MPTP inh 0, Granule exo inh 3, T cell modulator 406, rCAG RNA binder 25 and V-ATPase pH 4.
For C=CCN1C(=O)[C@H](CC(=O)N2CCN(C(=O)c3ccco3)CC2)[C@@]2(C(=O)OCC)CCCC=C12 the results were rCAG RNA binder 1.
O=C(O)c1ccc2c(c1)C1C=CCC1C(c1cc3c(cc1Br)OCO3)N2 (stereo not drawn) was read as Beta2AR agonist 5, MPTP inh -1, Granule exo inh 41, T cell modulator 547, rCAG RNA binder 34 and V-ATPase pH -1.
For CC(=O)Nc1ccc(NC(=O)C(C)OC(=O)/C=C/c2ccc3c(c2)OCO3)cc1 (stereo not drawn) the results were Beta2AR agonist -2, MPTP inh -4, Granule exo inh -3, T cell modulator 155, rCAG RNA binder 1 and V-ATPase pH 3.
COc1cccc(/C=N/NC(=O)c2cc3cc([N+](=O)[O-])ccc3s2)c1O was read as Beta2AR agonist -1, MPTP inh 8, Granule exo inh 69*, T cell modulator 503, rCAG RNA binder 15 and V-ATPase pH -2.
`CCOC(=O)[C@@]12CN(C(=O)OC(C)(C)C)CC=C1N(Cc1ccc(OC)cc1)C(=O)[C@H]2CC(=O)NCC12CC3CC(CC(C3)C1)C2` gave rCAG RNA binder 4.
`CC1(C)CC(=O)C2=C(C1)OC1=C(C(=O)CC(C)(C)C1)C2c1ccc(O)cc1O` gave Beta2AR agonist 93*, MPTP inh -5, Granule exo inh 36, T cell modulator 233, rCAG RNA binder -106 and V-ATPase pH 2.
Screening Cc1cc(C)nc(S/C=C/C(=O)c2ccccc2F)n1 returned Beta2AR agonist 30, MPTP inh 3, Granule exo inh 62*, T cell modulator 478, rCAG RNA binder 5 and V-ATPase pH 5.
`CC(C)(C)NC(=O)NC(=O)COC(=O)c1cccc(NS(=O)(=O)c2ccc(F)c(F)c2)c1` gave Beta2AR agonist -8, MPTP inh 1, Granule exo inh 1, T cell modulator 252, rCAG RNA binder 16 and V-ATPase pH 3.
COC(=O)[C@@H](Cc1ccccc1)NC(=O)[C@H]1O[C@@H](n2cnc3c(=O)[nH]c(N)nc32)[C@H](O)[C@@H]1O was read as rCAG RNA binder 2.
O=C1C=C(c2ccccc2)C(=O)N1Nc1ccccc1 was read as Beta2AR agonist -5, MPTP inh -5, Granule exo inh 59*, T cell modulator 118, rCAG RNA binder 4 and V-ATPase pH 4.
For CC(C)CN1C(=O)C[C@]2(C(=O)N(C)c3ccc(NS(=O)(=O)C4CCCCC4)cc32)C1c1ccccc1 (stereo partly drawn) the results were rCAG RNA binder 4.
Screening C#CCOCCOCCOCCNc1nc(N2CCN(C(=O)CCCCCCCCCCNC(=O)[C@@H](CCSC)n3cc(CCO)nn3)CC2)nc(N2CCN(C(=O)CCCCCCCCCCNC(=O)[C@H]([C@@H](C)CC)n3cc(CCCCN=C(N)N)nn3)CC2)n1 returned Beta2AR agonist 78*, MPTP inh -12, Granule exo inh -3, T cell modulator 528 and V-ATPase pH 0.
`C[C@@H](CO)N(Cc1cn(Cc2ccccc2)nn1)S(=O)(=O)c1ccccc1Br` gave rCAG RNA binder 1.
CC(C)C[C@H]1COc2ccc(Cl)cc2S(=O)(=O)N1Cc1cn(Cc2ccc(C(F)(F)F)cc2)nn1 was read as rCAG RNA binder 4.
CCn1c(SCC(=O)N/N=C(/C)c2ccncc2)nc2ccccc21 was read as Beta2AR agonist -3, MPTP inh 3, Granule exo inh 60*, T cell modulator inactive, rCAG RNA binder 1 and V-ATPase pH 2.

Screening data from PubChem BioAssay.
